PG9 binder: binders of HIV-1 gp120 antibody PG9, primary screen, biochemical, TR-FRET | 360,000 compounds, 0.43% hits | TR-FRET gp120-PG9 antibody binding | HIV-1 gp120 / PG9 antibody interaction | inhibition, % at 6.7 µM; in the data active = inhibition above about 8.5%
NR2E3 ag-1: inhibitors of NR2E3-RetCOR corepressor binding, primary screen, NR2E3 agonist project, biochemical, TR-FRET, GST-NR2E3, biotin-RetCOR | Photoreceptor-specific nuclear receptor (Homo sapiens), Q9Y5X4 | 1536-well | inhibition of corepressor binding, % at 4.78 µM | 320,000 compounds, 0.12% hits | AID 2300, 2010;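 active = percent inhibition above the cutoff of mean plus 3 SD of all tested compounds, set per screening campaign, cut at about 20% in these data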;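 also: 0% = DMSO wells and 100% = biotin wells as full block of FRET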
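Material: NR2E3–RetCOR corepressor complex / Incubation: Compound–protein incubation for 5 h at 4 °C / Dosing: compound at 4.8 µM, single dose / Detection: time-resolved FRET / Benchmarks: high control biotin, low control 0.6% DMSO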
Neddylation inh: inhibitors of cullin neddylation, primary screen, biochemical, TR-FRET, uHTS, NAE and Ubc12 | AID 651699, 2012 | NEDD8-conjugating enzyme Ubc12 (Homo sapiens) + NEDD8-activating enzyme E1 regulatory … | calls only at 25 µM | 360,000 compounds, 0.58% hits; in the data active = inhibition above about 36%
Target sequence (P61081 whole entry, looked up): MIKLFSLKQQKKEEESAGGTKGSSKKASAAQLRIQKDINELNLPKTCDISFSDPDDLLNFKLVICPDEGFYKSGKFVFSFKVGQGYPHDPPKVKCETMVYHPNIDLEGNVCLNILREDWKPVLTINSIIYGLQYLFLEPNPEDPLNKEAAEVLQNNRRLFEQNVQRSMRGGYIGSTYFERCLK
Target sequence (Q13564 whole entry, looked up): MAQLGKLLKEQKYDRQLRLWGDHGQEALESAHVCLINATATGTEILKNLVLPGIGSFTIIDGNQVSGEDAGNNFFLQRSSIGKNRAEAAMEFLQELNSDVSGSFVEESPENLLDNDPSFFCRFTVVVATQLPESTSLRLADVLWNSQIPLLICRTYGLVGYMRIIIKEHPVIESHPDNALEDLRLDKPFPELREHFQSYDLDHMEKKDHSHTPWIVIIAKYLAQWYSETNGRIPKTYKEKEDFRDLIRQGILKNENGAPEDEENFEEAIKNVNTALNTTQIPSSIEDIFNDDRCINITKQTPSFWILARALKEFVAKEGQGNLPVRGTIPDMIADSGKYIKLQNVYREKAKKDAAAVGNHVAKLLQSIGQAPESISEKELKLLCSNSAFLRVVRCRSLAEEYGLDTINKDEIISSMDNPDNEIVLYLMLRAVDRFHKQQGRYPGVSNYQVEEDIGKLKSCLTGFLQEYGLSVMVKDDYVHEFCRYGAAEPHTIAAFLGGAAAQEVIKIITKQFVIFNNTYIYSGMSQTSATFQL
NR2E3 ag-2: NR2E3 agonists in two-hybrid cells, primary screen, cell-based, luminescence, CHO-S, Gal4-NCOR/VP16-NR2E3. Photoreceptor-specific nuclear receptor (Homo sapiens), Q9Y5X4. luciferase. inhibition of corepressor binding, % at 3.98 µM. 360,000 compounds, 0.35% hits. AID 602229, 2012;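 active = inhibition above the mean of all tested compounds plus 3 SD, cut at about 70% in these data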;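 also: 0% = DMSO with NR2E3 transfected cells and 100% = cells lacking NR2E3 construct; higher means lower luciferase signal from less NR2E3 corepressor binding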
NR1D1 modulator: modulators of Rev-erb alpha DNA binding, primary screen, biochemical, FITC-DNA, fluorescence polarization, uHTS. 370,000 compounds, 0.79% hits. Nuclear receptor subfamily 1 group D member 1 (Homo sapiens), P20393. activity, % at 10 µM. Rev-erbα–FITC-DNA binding, 90 min;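 active = activity above about 14%, limit read from the data; passing the limit was not always enough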;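 also: 0% = DMSO wells with 35 nM protein and 100% = DMSO wells with 750 nM protein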
PG9 bind confirm: binders of anti-gp120 antibody PG9, confirmation, biochemical, TR-FRET; shares compounds with PG9 binder; TR-FRET PG9 antibody binding; inhibition, % at 6.7 µM; 1,500 compounds, 90% hits; in the data active = inhibition above about 9%
PGV04 counter: binders of control antibody PGV04, counter-screen for PG9 antibody binder project, biochemical, TR-FRET, distinct HIV envelope site. shares compounds with PG9 binder. TR-FRET PGV04 antibody-gp120 binding. inhibition, % at 6.7 µM. 1,500 compounds, 95% hits. AID 651604, 2012; in the data active = inhibition above about 9.5%
PG9 bind DR: small-molecule binders of antibody PG9, dose response, biochemical, TR-FRET, HIV-1 gp120 antibody; TR-FRET PG9 antibody-gp120 binding inhibition; IC50, µM; AID 651848, 2012; 95 tested, under 10 active; shares compounds with PG9 binder; in the data active = IC50 below about 10 µM
PGV04 DR counter: binders of control antibody PGV04, dose response, counter-screen for PG9 antibody binder project, biochemical, TR-FRET, distinct HIV envelope site; IC50, µM; shares compounds with PG9 binder; AID 651937, 2012; 95 compounds, 20% hits; TR-FRET binding to control antibody PGV04
PG126 DR counter: binders of control antibody PG126, dose response, counter-screen for PG9 antibody binder project, biochemical, TR-FRET, distinct HIV envelope site. shares compounds with PG9 binder. TR-FRET binding to antibody PG126, counterscreen. IC50, µM. 95 compounds, 20% hits
Numbers without * were called inactive; i = inactive; . = no result given. Sampled rows, rich in hits. Any-hit rate of the full collection: about 2%. Rule as the data show it, unless noted: active = IC50 below about 9 µM; inactive = the rest.

SMILES | PG9 binder | NR2E3 ag-1 | Neddylation inh | NR2E3 ag-2 | NR1D1 modulator | PG9 bind confirm | PGV04 counter | others
Cc1ccc(CNC(=O)CSc2nc(C)cc(C)c2C#N)cc1 | 58* | 3 | i | -22 | 14 | 39* | 45*
Cc1ccc2cc(-c3noc(C4CCCO4)n3)c(=O)[nH]c2c1 (centres undefined) | 2 | -1 | . | 7 | -6 | . | .
COc1ccccc1CNC(=O)CN1c2cccc3cccc(c23)S1(=O)=O | -1 | 2 | i | -20 | -6 | . | .
CNC(=O)NC(=O)CSc1nc(-c2cccs2)c(C#N)c(=O)[nH]1 | 58* | . | i | -13 | 5 | 58* | 70*
CCOC(=O)c1c(C)[nH]c(C(=O)COC(=O)c2ccc(F)c(S(=O)(=O)N3CCOCC3)c2)c1C | 17* | 0 | i | -9 | 16 | 29* | 40*
COc1cccc(C2/C(=C(\O)c3ccc4c(c3)OCCO4)C(=O)C(=O)N2CC2CCCO2)c1 (centres undefined) | 9.2* | . | i | -3 | 1 | 16* | 20*
O=C(Nc1c(Br)cc2c(c1Br)Cc1ccccc1-2)C(Cl)Cl | 28* | . | i | -38 | 14 | 25* | 38*
c1ccc2c(-c3cccc4nccn34)cncc2c1 | -2 | . | i | 3 | 0 | . | .
COc1ccc(CNC(=O)C2(C)Cc3c(-c4cccc(NC(C)=O)c4)ccnc3O2)cc1OC (centres undefined) | -1 | . | i | -9 | 3 | . | .
COC(=O)c1cc2sccc2n1CC(=O)Nc1cc(OC)cc(OC)c1 | -1 | 1 | i | 4 | 2 | . | .
Cc1cc(C)c2c(=O)[nH]c(SCC(=O)c3ccc(C(C)C)cc3)nc2n1 | 32* | 0 | i | 13 | -4 | 59* | 76*
COc1cccc(/C=C2\CC3(OC(=O)c4ccc(Cl)cc4)CCCN2C3)c1 (centres undefined) | . | . | . | . | 1 | . | .
CC1(C)NC(=O)N(CCC(=O)Nc2ccc(C(C)(C)C)cc2)C1=O | -2 | . | i | -11 | -1 | . | .
O=C(c1cc([N+](=O)[O-])ccc1N1CCOCC1)N1CCN(c2ccc([N+](=O)[O-])cc2)CC1 | 18* | 1 | i | 16 | 3 | 7 | 7 | PG9 bind DR=>67;PGV04 DR counter=>67;PG126 DR counter=>67
CCn1c2ccccc2c2cc(CN3CCN(S(=O)(=O)Cc4ccccc4)CC3)ccc21 | 14* | -4 | i | 12 | 1 | 16* | 26*
CCC1(C)Cc2ccccc2-c2nc(SC)[nH]c(=O)c21 (centres undefined) | 13* | 0 | i | -26 | 1 | 9.4* | 9 | PG9 bind DR=>67;PGV04 DR counter=>67;PG126 DR counter=>67
CC(C)C[C@@H]1COc2cccc(F)c2S(=O)(=O)N1C | . | . | . | . | -3 | . | .
COC(=O)CNC(=O)CNC(=O)c1nn(-c2ccc(OC)c(OC)c2)c(=O)c2ccccc12 | -3 | -1 | i | 10 | 1 | . | .
CC1(C(=O)NCCc2c[nH]c3ccccc23)CCN1Cc1csc2ccccc12 (centres undefined) | 1 | . | i | -9 | -7 | . | .
Cc1[nH]c2ccccc2c1C1=CC(=O)C=CC1=O | 10* | . | i | 27 | 17 | 20* | 25*
CCSc1nc(-c2ccccc2)c(C#N)c(=O)[nH]1 | 9.5* | 14 | i | -17 | -2 | 15* | 21*
O=C(O)CSc1c2c(nc3cc(C(=O)Nc4cccc(C(F)(F)F)c4)ccc13)CCC2 | 16* | 6 | i | 4 | -3 | 33* | 54*
COc1ccc(NC(=O)C2Cc3c(-c4cccc(C(C)=O)c4)ccnc3O2)cc1 (centres undefined) | -1 | . | i | 3 | -3 | . | .
CN(C)C1(CNC(=O)CC(NC(=O)c2ccccc2Cl)c2ccccc2)CCCCC1 (centres undefined) | 17* | 4 | i | -25 | 9 | 8.9* | 9.6*
CC(C)=CCC/C(C)=C/CC/C(C)=C/CCC(=O)OC/C=C(\C)CCC=C(C)C | . | . | . | . | 0 | . | .
SMILES | PG9 binder | NR2E3 ag-1 | Neddylation inh | NR2E3 ag-2 | NR1D1 modulator | PG9 bind confirm | PGV04 counter | others
COc1ccccc1-c1c(C(F)(F)F)oc2cc(OCC(=O)Nc3ccccc3C(F)(F)F)ccc2c1=O | 12* | -3 | i | -15 | 2 | 20* | 37*
Cc1ccc(S(=O)(=O)Nc2cccnc2)cc1C | -2 | 6 | i | -6 | -4 | . | .
Cc1cc(C)c2nc(-c3ccccn3)cc(C(=O)NCc3ccc(S(N)(=O)=O)cc3)c2c1 | 2 | 2 | i | -10 | -5 | . | .
COc1cc(NC(=O)c2cc3ccccc3o2)c(OC)cc1Cl | 20* | 0 | . | -28 | 16 | 18* | 34*
COc1ccc(S(=O)(=O)N2CCCCCC2)c2ccccc12 | . | . | . | . | 4 | . | .
CC1Cc2ccccc2N1C(=O)COC(=O)c1ccc(N(C)C)cc1 (centres undefined) | 12* | 1 | i | -14 | 6 | 13* | 16*
COc1ccc(CC(=O)OCC(=O)c2ccc(F)cc2)cc1 | -1 | . | i | -10 | -4 | . | .
CC(C)(C)C(=O)c1c(N)[nH]c(C(=O)c2ccccc2)c1-c1ccccc1 | -3 | . | . | . | 3 | . | .
O=C(Nc1ccccc1Cl)c1cccs1 | -1 | 3 | i | -15 | -4 | . | .
COc1ccc(C(=O)Nc2ccc(Cl)cc2C(=O)NCc2ccco2)cc1 | 11* | 1 | i | -24 | 17 | -2 | 17*
C=CCOc1cccc(C2/C(=C(\O)c3ccc4c(c3)OCCO4)C(=O)C(=O)N2CCN2CCOCC2)c1 (centres undefined) | 9.3* | 12 | i | 13 | -7 | 16* | 21*
O=C(Cc1cccs1)NC1CCCCN(Cc2cccc(Cl)c2)C1=O (centres undefined) | . | . | . | . | 1 | . | .

Screening results from PubChem BioAssay.
